An excerpt weighted towards active compounds, which were near 5.5% of everything screened.
STAT1 blocker: STAT1 signaling inhibitors, primary screen, cell-based, HTS, luciferase reporter; NIH 3T3 STAT1-luciferase reporter, IFN-gamma, luminescence; actives 0.35% (n = 200,000); inhibition, % at 5.5 µM;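 active = inhibition above a set limit, the mean inhibition across all tested compounds plus 3 SD, cut at about 34% in these data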;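 note: 0% = IFN-gamma with DMSO and 100% = IFN-gamma with 300 µM nifuroxazide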
STAT3 activator: IL-6 driven STAT3 reporter potentiators, primary screen, U3A cells, luciferase, luminescence, MLSCN library | IL-6 STAT3-luciferase reporter; 100% = signal with IL-6 EC80 alone | activation (% of control), % at 5.6 µM | actives 0.91% (n = 190,000) | AID 871, 2007;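 active = activation above the screen-wide mean of compound activation plus 3 SD, cut at about 130% in these data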;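 note: 0% = background luminescence of wells with medium and substrate only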
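system = STAT3-luciferase reporter U3A cells | reagent = IL-6 stimulus at 33 ng/mL final | timing = 1 h compound pre-exposure, 6 h IL-6 stimulation, 37 °C | measured by = luminescence | evaluation = % activation versus median of IL-6-stimulated wells | control set = IL-6-only wells as 100% reference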
HSV augment: enhancers of HSV replication in host cells, fold increase, host cell viability. AID 1956, 2009. actives 0.005% (n = 220,000). maximum fold increase. HSV replication augmentation in cells; in the data active = maximum fold increase above about 1.5; inconclusive = no clear call, values can overlap the other calls; tested in PC3 cells
STAT1 act: STAT1 signaling activators, primary screen, cell-based, HTS, luciferase reporter | NIH 3T3 STAT1-luciferase reporter, IFN-gamma, luminescence; 100% = IFN-gamma alone, no compound | activation (% of control), % at 5.5 µM | actives 2.6% (n = 200,000);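 active = activation above the screen-wide mean activation plus 3 SD, cut at about 130% in these data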;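 note: raw ratio to IFN-gamma control signal so 100% means no change and 0% no light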
Cl transport mod: KCC2 cotransporter modulators, thallium flux, primary screen, cell-based, HEK293 KCC2, FluoZin-2 fluorescence, MLSMR; KCC2 cells, thallium flux FluoZin-2 fluorescence; B-score of Tl+ flux slope (higher = more flux/activation; lower = inhibition) at 10 µM; actives 2.2% (n = 190,000); AID 1456, 2008;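 active = thallium flux slope and its plate-corrected score both differing from the plate sample mean at a set confidence after two filtering rounds, in either direction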;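 note: slope of fluorescence scaled to starting intensity during 10 to 20 s after thallium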
Target sequence (Q9H2X9 whole entry, looked up): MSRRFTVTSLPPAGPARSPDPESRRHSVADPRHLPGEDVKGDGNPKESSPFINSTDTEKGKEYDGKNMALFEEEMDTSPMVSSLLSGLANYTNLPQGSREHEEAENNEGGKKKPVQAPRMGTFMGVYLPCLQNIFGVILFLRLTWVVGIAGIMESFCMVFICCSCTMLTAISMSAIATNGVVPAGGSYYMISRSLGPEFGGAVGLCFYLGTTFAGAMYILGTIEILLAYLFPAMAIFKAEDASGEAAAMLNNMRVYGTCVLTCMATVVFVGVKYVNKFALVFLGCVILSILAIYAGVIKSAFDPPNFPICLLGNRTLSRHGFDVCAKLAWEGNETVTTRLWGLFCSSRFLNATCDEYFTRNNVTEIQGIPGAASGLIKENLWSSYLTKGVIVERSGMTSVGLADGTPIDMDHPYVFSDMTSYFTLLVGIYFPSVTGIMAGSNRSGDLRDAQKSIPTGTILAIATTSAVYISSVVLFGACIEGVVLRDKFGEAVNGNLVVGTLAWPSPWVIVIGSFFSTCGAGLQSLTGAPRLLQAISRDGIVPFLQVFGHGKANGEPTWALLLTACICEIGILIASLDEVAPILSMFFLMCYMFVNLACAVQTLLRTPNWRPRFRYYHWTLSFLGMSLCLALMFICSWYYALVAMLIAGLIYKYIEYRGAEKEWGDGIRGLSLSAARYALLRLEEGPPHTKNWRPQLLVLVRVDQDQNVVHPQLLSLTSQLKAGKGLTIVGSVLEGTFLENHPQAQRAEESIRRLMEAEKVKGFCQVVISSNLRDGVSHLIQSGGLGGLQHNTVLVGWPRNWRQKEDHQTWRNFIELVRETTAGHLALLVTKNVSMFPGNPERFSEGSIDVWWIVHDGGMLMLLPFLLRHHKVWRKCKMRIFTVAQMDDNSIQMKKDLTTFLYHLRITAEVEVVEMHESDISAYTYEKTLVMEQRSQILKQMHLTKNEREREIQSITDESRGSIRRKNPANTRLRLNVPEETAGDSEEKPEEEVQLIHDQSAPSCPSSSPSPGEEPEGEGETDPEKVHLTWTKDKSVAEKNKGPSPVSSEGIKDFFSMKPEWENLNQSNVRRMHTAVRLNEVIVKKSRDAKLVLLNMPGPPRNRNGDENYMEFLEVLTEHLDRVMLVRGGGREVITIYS
STAT3 inh: IL-6 driven STAT3 reporter inhibitors, primary screen, U3A cells, luciferase, luminescence, MLSCN library. IL-6 STAT3-luciferase reporter; host cell line lacks STAT1. actives 0.89% (n = 190,000). inhibition, % at 5.5 µM. AID 862, 2007;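 active = inhibition above the mean inhibition across all screened compounds plus 3 SD, cut at about 44% in these data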;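 note: 0% = DMSO only wells and 100% = 100 µM nifuroxazide control wells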
KCC2 secondary: KCC2 modulators in sodium-free buffer, confirmation, cell-based, HEK293 KCC2, thallium flux, secondary assay | AID 1713, 2009 | normalised thallium flux (F/F0 slope) at 10 µM | actives 15% (n = 3,700) | shares compounds with Cl transport mod | FluoZin2 fluorescence; hits give high values;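 active = thallium flux slope above the same plate's solvent-only control mean plus 3 SD; inconclusive = the two replicate wells disagree; inactive = no significant difference from solvent-only control wells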
KCC2 bumet counter: thallium flux persisting under bumetanide in KCC2 cells, confirmation, counter-screen for KCC2 modulator project, cell-based, HEK293 KCC2, FluoZin2, secondary assay 3 | actives 49% (n = 3,700) | shares compounds with Cl transport mod | HEK293-KCC2 + bumetanide/ouabain; hits give high values | normalized thallium flux at 10 µM;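 active = thallium entry rate above the same plate's blocked-transporter control wells by more than 3 SD; inconclusive = the two repeat wells disagree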;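 note: raw slope of fluorescence over initial fluorescence between 10 and 20 s after thallium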
KCC2 secondary2: KCC2 modulators without ouabain present, confirmation, cell-based, HEK293 KCC2, thallium flux, FluoZin2, secondary assay 2 | actives 23% (n = 3,700) | shares compounds with Cl transport mod | normalized thallium flux at 10 µM | thallium flux FluoZin2 fluorescence; actives lie on both sides; F/F0 rise rate, 10–20 s post-thallium;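 active = thallium flux slope more than 3 SD above or below the plate's solvent-only control mean, mostly below; inconclusive = the two repeat wells disagreed; inactive = no significant shift from solvent-only controls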;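 note: raw slope with 0.1% DMSO as baseline and bumetanide as block control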
HEK counter1: thallium flux modulation in parental HEK cells, confirmation, counter-screen for KCC2 modulator project, cell-based, counterscreen 1; thallium flux rate (normalised fluorescence) at 10 µM; HEK293 parental cells, thallium flux FluoZin2, ouabain; baseline-ratio fluorescence slope, 10–20 s after thallium; shares compounds with Cl transport mod; actives 46% (n = 3,700);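 active = thallium flux rate significantly above the same plate's solvent-only control wells, beyond their mean plus 3 SD; inconclusive = the two replicate wells gave conflicting results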
KCC2 ouabain: KCC2 inhibitors and activators, ouabain retest, confirmation, HEK-KCC2 cells. shares compounds with Cl transport mod. HEK293-KCC2, thallium flux FluoZin2 fluorescence; bidirectional: low = inhibitor, high = activator. raw Tl+ flux slope (below DMSO = inhibition, above = activation) at 10 µM. actives 48% (n = 3,700). AID 1717, 2009;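 active = thallium flux slope beyond 3 SD from same-plate DMSO control mean in most replicates, usually higher, sometimes lower; inconclusive = repeat tests gave conflicting results; inactive = no significant difference from controls in most replicates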;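 note: slope of initial-normalized fluorescence between seconds 10 and 20 after thallium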
HEK293 Tl flux2: native HEK Tl+ uptake effects, second counter-screen – HEK cells, counterscreen 2, counter-screen for KCC2 modulator project, confirmation; AID 1718, 2009; actives 33% (n = 3,700); shares compounds with Cl transport mod; thallium flux slope at 10 µM; HEK293 parental, thallium flux FluoZin-2 fluorescence slope;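 active = thallium flux slope above the same plate's solvent-control mean plus 3 SD in both duplicate wells; inconclusive = duplicate wells that disagreed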;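 note: run without ouabain in cells lacking the KCC2 cotransporter; slope of fluorescence scaled to its starting value between 10 and 20 s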
* hit, by the source's call; i = inactive; ? = inconclusive; · = no result given.

SMILES | STAT1 blocker | STAT3 activator | HSV augment | STAT1 act | Cl transport mod | STAT3 inh | KCC2 secondary | KCC2 bumet counter | KCC2 secondary2 | HEK counter1 | KCC2 ouabain | HEK293 Tl flux2
Cn1cccc1/C=N/NC(=O)c1cccnc1 | 0.2 | 105.2 | i | 98.8 | 2.98* | -2.4 | 0.00762 | 0.00445 | 0.028 | 0.00805 | 0.0184 | 0.0102
O=C(CCCn1c(=S)[nH]c2cc3c(cc2c1=O)OCO3)N1CCN(c2ccccc2F)CC1 | -3.1 | 99.4 | i | 102.9 | -0.669 | 5.6 | · | · | · | · | · | ·
CCOc1ccc(C(Nc2cccnc2)c2cc(Cl)c3cccnc3c2O)cc1 (centres undefined) | 6.7 | 96.2 | i | 91.9 | 4.98* | 7.8 | 0.00885 | 0.0136* | 0.0336 | 0.0179* | ? | 0.0103
CC(=O)c1c(C)cc(C)c(CSc2nnc(-c3ccco3)o2)c1C | -1.9 | 89.2 | i | 101.7 | 6.02* | 12.1 | 0.00583 | 0.00411 | ? | ? | 0.0181 | 0.00973
Cc1cc(CN(C)C(=O)c2cc(COc3ccc(F)cc3Cl)on2)n[nH]1 | -22.2 | 109.7 | i | 118.6 | -4.7* | -8.9 | 0.00605* | ? | ? | 0.00832 | 0.0241 | 0.0107
COc1ccc(Cl)cc1NC(=O)COC(C)=O | -6.0 | 95.9 | i | 105.3 | 0.398 | 8.9 | · | · | · | · | · | ·
Cc1cc(C)cc(NC(=S)N(CCN(C)C)Cc2cccs2)c1 | 5.5 | 95.6 | i | 95.5 | 0.415 | 6.0 | · | · | · | · | · | ·
Cc1nc2ccccc2c2c1C(=O)N(c1cccc(C(=O)O)c1)C2=O | -0.4 | 109.0 | i | 97.3 | 0.597 | -5.9 | · | · | · | · | · | ·
CN1/C(=C/C(=O)c2nc(S(C)(=O)=O)ncc2Cl)C(C)(C)c2ccccc21 | 10.1 | 115.3 | i | 90.8 | -7.22* | -12.7 | 0.00614 | ? | 0.0223* | ? | 0.0127* | 0.01
Cc1ccc(/C=C(\CCC(=O)O)c2nc3ccccc3s2)cc1[N+](=O)[O-] | -0.5 | 109.9 | i | 100.4 | -6.9* | -7.4 | 0.00567 | 0.00477 | 0.0216* | 0.00583* | 0.01* | ?
Cc1cccc(N2C(=O)CS/C2=N\NC(=O)c2ccc(Br)cc2)c1C | -2.5 | 95.7 | i | 102.3 | 7.93* | 4.6 | 0.00604 | 0.0348* | 0.0363 | 0.0229* | 0.0343* | 0.0238*
COc1ccc(Cc2nc3ccccc3[nH]2)cc1OC | 13.6 | 87.1 | i | 86.0 | -0.0115 | 19.2 | · | · | · | · | · | ·
CC1CCCCN1C(=O)CSc1nnc(-c2c[nH]c3ccccc23)o1 (centres undefined) | -9.6 | 107.4 | i | 107.1 | -3.32* | -4.4 | 0.0175 | 0.00481 | 0.023* | 0.00745 | 0.0145 | 0.01
Cc1cc2ccccn2c1C(=O)c1nc(N2CCOCC2)ncc1Cl | -4.0 | 107.8 | i | 103.6 | -3.77* | -8.4 | 0.00734 | ? | 0.0256* | 0.00739 | 0.0173* | 0.00983
CC1C/C(=C/c2cccn2C)C(=O)/C(=C/c2cccn2C)C1 (centres undefined) | 7.2 | 79.3 | · | 93.3 | i | 28.5 | · | · | · | · | · | ·
Nc1ccc(C(=O)OCc2nc3ccccc3s2)cc1 | -24.9 | 98.4 | i | 120.1 | -1.01 | 3.7 | · | · | · | · | · | ·
CN(C)c1ccc(/C=N/NC(=O)c2ccccc2O)o1 | 1.4 | 104.2 | i | 97.6 | 5.07* | -3.5 | 0.0104 | ? | 0.0332 | 0.0106* | 0.0203 | 0.012
O=[N+]([O-])c1cc2c(c(CSc3nnnn3-c3ccc(O)cc3)c1)OCOC2 | 4.5 | 98.0 | i | 96.0 | -1.24 | -0.1 | · | · | · | · | · | ·
O=c1[nH]c(/C=C/c2cccc3ccccc23)nc2ccccc12 | -14.3 | 89.0 | i | 113.0 | 1.75 | 17.7 | · | · | · | · | · | ·
CCCC(=O)NC(c1ccc2c(c1)OCO2)c1cc(Cl)c2cccnc2c1O (centres undefined) | -7.4 | 103.7 | i | 106.5 | 4.07* | -4.3 | 0.00764 | 0.00575 | 0.0302 | 0.00668 | 0.0204 | 0.00858
Cc1sc(-n2c(C)cc(/C=C3\SC(=S)NC3=O)c2C)c(C#N)c1C | -11.7 | 120.8 | i | 110.6 | 9.02* | -15.2 | 0.00626 | 0.0164* | 0.0312 | 0.0158* | ? | ?
Cc1[nH]n(C2=NCCS2)c(=O)c1N=Nc1cccc(C(F)(F)F)c1 | 3.7 | 91.5 | i | 95.8 | 21.1* | 16.0 | 0.00631 | 0.0746* | 0.049* | 0.0337* | 0.055* | 0.035*
Cc1[nH]c2ccccc2c1/C=N/NC(=O)C1CC1(c1ccccc1)c1ccccc1 (centres undefined) | -8.4 | 116.8 | i | 107.5 | -0.786 | -23.5 | · | · | · | · | · | ·
CCOc1ncccc1C(=O)OCC(=O)Nc1ccc(C(N)=O)cc1 | · | · | i | · | -0.17 | · | · | · | · | · | · | ·
O=c1cc(CN2CCc3ccccc32)c2ccc(O)cc2o1 | 3.6 | 109.3 | i | 96.5 | · | -9.8 | 0.00893 | 0.00617 | 0.0381 | 0.00351 | 0.0176* | 0.0101
CCOc1ccccc1N(C)C(=O)c1nn(-c2ccc(OC)cc2OC)c(=O)c2ccccc12 | 14.1 | 90.4 | i | 85.4 | -1.97 | 17.0 | · | · | · | · | · | ·
Cc1nc(Nc2cccc(O)c2)c2c3c(sc2n1)CCC3 | · | · | i | · | -0.451 | · | · | · | · | · | · | ·
COc1ccc(NC(=O)C(NC(=O)c2ccc(=O)[nH]c2)c2ccc(C)cc2)cc1 (centres undefined) | -4.7 | 109.8 | i | 104.2 | -0.136 | -14.5 | · | · | · | · | · | ·
CC(C)CNC(=S)NC(=O)c1csc([N+](=O)[O-])c1 | · | · | i | · | 30.7* | · | ? | 0.0687* | 0.0373 | 0.0206* | 0.0365* | 0.0146*

From PubChem
